Test results: paper PMC5260928 (Bioorganic & medicinal chemistry, 2016)

Columns and labels:
[1] = molecular target: gp41 hydrophobic pocket (Fe(envC)3) (Human immunodeficiency virus type 1 group M subtype B, UniProt P04578); experiment: Surface plasmon resonance; type: binding, HIV-1; conditions: for kd: SPR 1:1 binding kinetic analysis, RUmax fixed; for kd1 / kd2: bivalent binding model
[2] = system: HIV-1 Ba-L and IIIB; experiment: Virus-cell fusion; type: cell-based; conditions: for activity against VCF: result in words; for IC50: Human immunodeficiency virus 1, BAL|IIIB, read-out: IC50 against VCF
Outline: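 MAGI-CCR5 cells, 10,000 per well, grown overnight in DMEM with 10% FBS. Medium replaced with test compound at 6 dilutions, each in triplicate. HIV-1 Ba-L (CCR5-tropic) or IIIB (CXCR4-tropic) added at ~10 TCID50/well. Assay run at 2% serum and incubated 48 h. Read-out is Tat-induced β-Gal expression by chemiluminescence.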

[3] = molecular target: gp41 hydrophobic pocket (Fe(env2.0)3) (Human immunodeficiency virus type 1 group M subtype B, UniProt P04578); experiment: Fluorescence competitive binding assay for the hydrophobic pocket, Fe; parameters: species or system HIV-1; conditions: for Ki: Inhibition constant KI, dimers, 1:1 binding model with Rt = 7.2 µM, poor fit; for improvement (reduction) of KI over the respective monomer: compared with monomers 3 and 4
[4] = system: HIV-1 IIIB; experiment: CXCR4-tropic MAGI antiviral assay; type: cell-based; conditions: IIIB virus
[5] = system: HIV-1 Ba-L; experiment: CCR5-tropic MAGI antiviral assay; type: cell-based; conditions: Ba-L virus
[6] = system: HXB2 Env; conditions: read-out: IC50 CCF; cell-cell fusion, three-subunit peptidomimetics; cited from earlier work

Compound: Nc1ccc(C(=O)N[C@@H](Cc2c[nH]c3ccccc23)C(=O)O)cc1OCCc1c[nH]c2ccccc12 [Compound 3, H2N-[Trp]-Trp-OH]
- kd [1]: 0.834 s⁻¹
- activity against VCF [2]: ineffective

Compound: Nc1ccc(C(=O)N[C@@H](Cc2c[nH]c3ccccc23)C(=O)O)cc1OCc1ccc(Cl)cc1 [Compound 4, H2N-[Phe4Cl]-Trp-OH]
- kd [1]: 0.820 s⁻¹
- activity against VCF [2]: ineffective

Compound: O=C(CCC(=O)Nc1ccc(C(=O)N[C@@H](Cc2c[nH]c3ccccc23)C(=O)O)cc1OCCc1c[nH]c2ccccc12)NCCOCCOCCOCCNC(=O)CCC(=O)Nc1ccc(C(=O)N[C@@H](Cc2c[nH]c3ccccc23)C(=O)O)cc1OCCc1c[nH]c2ccccc12 [Compound 7]
- Ki [3]: 1 µM
- residual fusion activity at plateau of antiviral activity [4]: ~ 6%
- kd [1]: 0.060 s⁻¹
- kd1 [1]: 0.0869 s⁻¹
- kd2 [1]: 0.0145 s⁻¹
- residual fusion activity at plateau of antiviral activity [5]: ~ 20%
- IC50 [2]: 3 to 5 µM

Compound: O=C(CCC(=O)Nc1ccc(C(=O)N[C@@H](Cc2c[nH]c3ccccc23)C(=O)O)cc1OCc1ccc(Cl)cc1)NCCOCCOCCOCCNC(=O)CCC(=O)Nc1ccc(C(=O)N[C@@H](Cc2c[nH]c3ccccc23)C(=O)O)cc1OCc1ccc(Cl)cc1 [Compound 8]
- Ki [3]: 5.3 µM
- kd [1]: 0.037 s⁻¹
- kd1 [1]: 0.0638 s⁻¹
- kd2 [1]: 0.0033 s⁻¹
- IC50 [2]: 3 to 5 µM

Compound: O=C(CCc1c[nH]c2ccccc12)NCCCCCC(=O)Nc1ccc(C(=O)N[C@@H](Cc2c[nH]c3ccccc23)C(=O)O)cc1OCCc1c[nH]c2ccccc12 [Compound 10]
- improvement (reduction) of KI over the respective monomer [3]: 6 fold
- kd [1]: 0.093 s⁻¹
- IC50 [2]: 13 to 17 µM

Compound: O=C(CCc1c[nH]c2ccccc12)NCCCCCC(=O)Nc1ccc(C(=O)N[C@@H](Cc2c[nH]c3ccccc23)C(=O)O)cc1OCc1ccc(Cl)cc1 [Compound 11]
- improvement (reduction) of KI over the respective monomer [3]: 6 fold
- kd [1]: 0.186 s⁻¹
- IC50 [2]: 13 to 17 µM

Compound: H2N-Asn-[Trp]-Trp-COOH
- IC50 [6]: 6 µM

Compound: H2N-Trp-[Trp]-Leu-COOH
- IC50 [6]: 5 µM
